Among the data in ChEMBL document CHEMBL4513216, “Probing the Open Global Health Chemical Diversity Library for Multistage-Active Starting Points for Next-Generation Antimalarials” (ACS Infect Dis, 2020) are cytotoxicity values, retold here.

The series in a line: Toxicity liver stage against HepG2, at 10uM. The format is cell-based. On the set-up: test concentration 10 uM, cell line HepG2-A16-CD81EGFP. The note with it: human, HepG2-A16-CD81EGFP cells; read-out: INHIBITION
Put shortly: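 Uninfected HepG2-A16-CD81EGFP cells, 3 × 10^3 per well, 1536-well, plated on prespotted compound at 10 μM final, parasite-free screening media added to match infected plates; puromycin 10 μM positive, DMSO 0.5% negative; run in parallel with 48 h PbLuc assay at 37 °C, 5% CO2; viability by CellTiter-Glo luminescence, normalized to controls.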
As to `Cc1c(C)n2c(SCC(=O)N3CCC(C)CC3)nnc2[nH]c1=O`, the cytotoxicity at 10 µM is 0.351%.
Turning to `CC(C)(C)c1csc(CCNC(=O)[C@H](c2ccccc2)n2cnnn2)n1`, the cytotoxicity at 10 µM stood at 2.07%.
To `Cc1nnc(CNC(=O)C2CSCCC(=O)N2)o1` (centres undefined) belongs -10.1%.
To `Cc1nc(C)c2c(n1)CCN(Cc1ccsc1)CC2` belongs -126%.
To `CO[C@H]1CC[C@H]2[C@H]1OCCN2C(=O)C1=CCCC1` belongs -131%; to `Cc1cc(C2CCCN2Cc2cc(-c3ccco3)on2)on1` (centres undefined), 1.6%.
On to `Cc1nnc(N2CCc3cncnc3C2)c(C#N)c1C`, for which the cytotoxicity at 10 µM was -154%.
Turning to `CCN(C(=O)Nc1nncs1)C(C)c1cccc(OC)c1` (centres undefined), the cytotoxicity at 10 µM turned out to be 4.84%.
Turning to `Cc1cccc(CN2CC[C@@H]3O[C@@H](C(=O)N4CCN(C)CC4)C[C@@H]32)n1`, the cytotoxicity at 10 µM is 1.04%.
Take `COCC1COCCC12CCN(S(=O)(=O)c1ccc(C)cc1)CC2` (centres undefined): the cytotoxicity at 10 µM amounted to 4.79%.
Then `O=C(c1cccnc1)N1CCc2c(COCC3CC3)cncc2C1`, with -77.2%; and `COc1ccccc1-n1nc(CC(C)C)nc1CSc1nnc(N)s1`, with 1.62%; and `CCCn1cc(C(=O)NCCC(=O)NC2CCCCC2)c(C)n1`, with -3.31%.
`CCCn1ncc(C(=O)N2CCN([C@H]3CCCC[C@@H]3O)CC2)c1C`: the cytotoxicity at 10 µM is -137%.
To `Cc1ccccc1NC(=O)N1CCN(C(=O)C2CC2)[C@@H]2CS(=O)(=O)C[C@@H]21` belongs 2.78%; to `c1ccc(Cc2n[nH]c(C3CCOC3)n2)cc1` (centres undefined), 1.06%; to `COc1cc(C)c(C2CC(=O)Nc3cc(NS(C)(=O)=O)ccc32)cc1C` (centres undefined), -15%.
In the case of `Cc1nc[nH]c1CN(C)Cc1cnn(-c2ccc(F)cc2)c1`, the cytotoxicity at 10 µM worked out at 0.345%.
In the case of `CNc1ncc(C(=O)N2CCC(c3ccccc3C(=O)O)C2)cn1` (centres undefined), the cytotoxicity at 10 µM is -7.67%.
In the case of `CN1CC2(CCN(C(=O)c3[nH]cnc3-c3ccccc3)C2)OC1=O` (centres undefined), the cytotoxicity at 10 µM is 4.43%.
`CCCOCC(=O)N1CCc2nc(NC)nc(C(=O)N3CCCC3)c2C1`: the cytotoxicity at 10 µM is -109%.
Take `Cc1cc(C)c(C(=O)N2CCOC(CCN(C)C)C2)o1` (centres undefined): the cytotoxicity at 10 µM was -1.92%.
Take `CC(Oc1ccc2c(c1)OCO2)C(=O)N1CCC(N2CCCC2)CC1` (centres undefined): the cytotoxicity at 10 µM was -4.63%.
To `O=C1[C@@H]2CN(c3ncc(Cl)cc3F)C[C@]2(C(=O)O)CN1CC1CC1` belongs -0.33%.
Regarding `COc1cccc([C@@H]2CCN(Cc3c[nH]c(C)n3)C[C@H]2O)c1`, the cytotoxicity at 10 µM was -2.89%.
Take `Cc1nc(C)n(C2CCCN(C(=O)CCOC(C)C)C2)n1` (centres undefined): the cytotoxicity at 10 µM was -1.92%.
On to `CCn1cnnc1C1CCN(C(=O)c2ccoc2C)CC1`, for which the cytotoxicity at 10 µM was -8.04%.
`CN(Cc1nc2c(cnn2C)c(=O)[nH]1)Cc1ccco1`: the cytotoxicity at 10 µM was -8.11%.
Regarding `CC(C(=O)NCCN1CCCCC1)n1cncn1` (centres undefined), the cytotoxicity at 10 µM was -3.37%.
To `Cc1noc(Cl)c1CCC(=O)N1CCC(Nc2cccnn2)CC1` belongs -2.57%; to `CCCc1nc(C(C)(C)NC(=O)C2CC(=O)N(CC(C)C)C2)no1` (centres undefined), -5.31%.
To `Cc1ccc(-c2cc(CNC(=O)N3CCSCC3)on2)cc1` belongs 2.7%.
`CC(Cn1ccnc1)NC(=O)NCCc1ccc(Cl)s1` (centres undefined): the cytotoxicity at 10 µM was -12.4%.
To `COc1cccc(-n2c(C)cc(C(=O)NCCCC(N)=O)c2C)c1` belongs -11.9%.
Then `COc1ccc(C(=O)NC(CC(=O)O)c2cccs2)c(OC)c1` (centres undefined), with -0.463%; and `CSC(C)C(=O)N1CCCN(Cc2nccn2C)CC1` (centres undefined), with -11.6%.
On to `CN1CCCN(C(=O)NCCNc2cnccn2)CC1`, for which the cytotoxicity at 10 µM was -3.4%.
For `CCN(CC)CCn1c(=O)oc2ccccc21`, the cytotoxicity at 10 µM was determined as 2.96%.
Regarding `Cn1nc(Cn2cccc2)c2c1CN(Cc1ccsc1)C2`, the cytotoxicity at 10 µM was -133%.
